The text below walks through data of ChEMBL document CHEMBL3585257, “Structure-Activity Relationship Studies of 3-epi-Deoxynegamycin Derivatives as Potent Readthrough Drug Candidates” (ACS Med Chem Lett, 2015).

The test system of series [1] is COS-7. Briefly: Mutation read through activity in african green monkey COS7 cells transfected with dual-reporter plasmid encoding beta-galactosidase and luciferase genes connected with TGA-containing mouse mdx gene exon 23 nucleotide sequence as premature termination codon assessed as ratio of luciferase activity to beta-galactosidase activity at 200 uM incubated for 48 hrs at 37 degC relative to basal level. It is filed as functional, Chlorocebus aethiops. The method, boiled down:
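COS-7 cells transfected with a dual-reporter plasmid: constitutive β-galactosidase upstream of a TGA premature stop codon, luciferase downstream. Compounds tested at 200 μM. Lysate luciferase/β-galactosidase activity ratio expressed relative to untreated (D-MEM) basal level = 1; some series normalized to a reference compound instead. Triplicate, mean ± SD.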

Series [2] deals with COS-7. Briefly: Mutation read through activity in african green monkey COS7 cells transfected with dual-reporter plasmid encoding beta-galactosidase and luciferase genes connected with TGA-containing mouse mdx gene exon 23 nucleotide sequence as premature termination codon assessed as ratio of luciferase activity to beta-galactosidase activity at 25 to 200 uM incubated for 48 hrs at 37 degC relative to basal level. It is filed as functional, cell-based. The following applies: Chlorocebus aethiops.

Another series relates to Escherichia coli. Briefly: Toxicity against Escherichia coli NBRC3972. Format: functional.
For a further series, the system named is Staphylococcus aureus. Briefly: Toxicity against Staphylococcus aureus NBRC13276. It is filed as functional.
For series [3], the system named is COS-7. Description: Mutation read through activity in african green monkey COS7 cells transfected with dual-reporter plasmid encoding beta-galactosidase and luciferase genes connected with TGA-containing mouse mdx gene exon 23 nucleotide sequence as premature termination codon assessed as ratio of luciferase activity to beta-galactosidase activity at 20 uM incubated for 48 hrs at 37 degC relative to basal level. Format: functional, Chlorocebus aethiops.

Series [4] is described as follows: Mutation read through activity in human cell-free protein synthesis system containing beta-galactosidase and luciferase genes connected with TGA-containing mouse mdx gene exon 23 nucleotide sequence as premature termination codon assessed as ratio of luciferase activity to beta-galactosidase activity at 20 uM incubated at 37 degC for 3 hrs relative to basal level. Put shortly:
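Cell-free translation of the β-galactosidase–TGA–luciferase dual reporter with compound at 20 μM. Readthrough given as luciferase/β-galactosidase ratio relative to no-compound control (= 1). n = 3, mean ± SD.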

The nature of series [5]: Drug metabolism in presence of porcine liver esterase assessed as (S)-2-[2-(3,5-Diaminopentanoyl)-1-methylhydrazinyl]acetic acid.2TFA formation in 100 mM pH 7.4 phosphate buffer at 37 degC. The following applies: pig, isolated protein, TDE = time-dependent effect.
Series [6] can be described thus: Stability in absence of porcine liver esterase assessed as compound remaining in 100 mM pH 7.4 phosphate buffer at 37 degC after 6 hrs. It is filed as physicochemical. The settings on record: phosphate buffer without porcine liver esterase, read-out: Stability. The method, boiled down: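 Ester incubated without esterase in 100 mM phosphate buffer, pH 7.4, at 37 °C for 6 h. Percent compound remaining measured by RP-HPLC.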

Series [7] in a line: Drug metabolism in presence of porcine liver esterase assessed as (S)-2-[2-(3,5-Diaminopentanoyl)-1-methylhydrazinyl]acetic acid.2TFA formation in 100 mM pH 7.4 phosphate buffer at 37 degC incubated for 1 to 4 hrs. Format: physicochemical. The following applies: pig, isolated protein.

Structures are written as SMILES. Values after ≈ are worked out from the molar mass of the structure shown.

As for `CN(CC(=O)OCc1ccccc1[N+](=O)[O-])NC(=O)C[C@@H](N)CCN`, the Ratio with COS-7 [1] is recorded as 4.51.

Take `CN(CC(=O)O)NC(=O)[C@@H](N)CCCCN`: in the series on COS-7 [1], the Ratio is recorded as 1.01.

As to `CN(CC(=O)O)NC(=O)CC(N)CN` (single isomer, unassigned), the Ratio in the series on COS-7 [1] is 1.49.

For the compound `CN(CC(=O)O)NC(=O)[C@@H](N)CN`, the Ratio in the series on COS-7 [1] is on record as 1.3.

As a reminder, the MIC is the lowest concentration that inhibits growth of the organism. Regarding `CN(CC(=O)O)NC(=O)C[C@@H](N)CCN`, in the series with COS-7 [2], the Activity entry is “Dose-dependent effect”. Also, the MIC in the series with Escherichia coli was ≥ 1020 µg/mL; against Staphylococcus aureus, 1020 µg/mL (≈ 4.69 mM). The values for the Ratio (in the series with COS-7 [3]; in series [4]; with COS-7 [1]) were 3.1, 2.72 and 4.28, respectively.

Consider `CN[C@@H]1[C@@H](O)[C@@H](O[C@@H]2[C@@H](O)[C@H](O[C@H]3O[C@H]([C@@H](C)O)[C@@H](O)[C@H](O)[C@H]3N)[C@@H](N)C[C@H]2N)OC[C@]1(C)O` [GENETICIN], for which the Ratio in the series with COS-7 [1] came to 6.65.

Consider `CN(CC(=O)O)NC(=O)[C@@H](N)CCCN`, for which the Ratio with COS-7 [1] was determined as 0.99.

In the case of `CCNC(=O)CN(C)NC(=O)C[C@@H](N)CCN`, the Ratio in the series with COS-7 [1] was found to be 1.42.

On to `CN(CC(=O)OCc1cccc(Br)c1)NC(=O)C[C@@H](N)CCN`, for which the Ratio in the series on COS-7 [1] is reported as 3.75.

For the compound `CN(CC(=O)O)NC(=O)C[C@H](N)C[C@@H](O)CN` [NEGAMYCIN], the Ratio in the series on COS-7 [1] turned out to be 1.81.

Consider `CN(CC(=O)O)NC(=O)C[C@@H](N)CCCN`, for which the Ratio in the series with COS-7 [1] amounted to 2.94.

For the compound `CN(CC(=O)O)NC(=O)[C@@H](N)CCN`, in the series with COS-7 [1], the Ratio is 1.07.

Regarding `CCOC(=O)CN(C)NC(=O)C[C@@H](N)CCN`, the Ratio in the series with COS-7 [1] worked out at 2.08.

In the case of `COc1ccccc1COC(=O)CN(C)NC(=O)C[C@@H](N)CCN`, the Ratio in the series on COS-7 [1] is 3.1.

Consider `CN(CC(=O)OCc1cccc([N+](=O)[O-])c1)NC(=O)C[C@@H](N)CCN`, for which the Ratio in the series on COS-7 [1] worked out at 3.21.

In the case of `COc1cccc(COC(=O)CN(C)NC(=O)C[C@@H](N)CCN)c1`, in the series with COS-7 [1], the Ratio came to 3.71.

`CN(CC(=O)OCc1ccc([N+](=O)[O-])cc1)NC(=O)C[C@@H](N)CCN`: the Ratio with COS-7 [1] is on record as 3.05.

Take `CN(CC(=O)OCc1ccccc1)NC(=O)C[C@@H](N)CCN`: the Ratio in the series on COS-7 [1] is 4.04.

`CN(CC(=O)O)NC(=O)C[C@@H](N)CCCCN`: the Ratio in the series with COS-7 [1] is recorded as 2.05.

Turning to `CN(CC(=O)OCc1ccc(Br)cc1)NC(=O)C[C@@H](N)CCN`, in the series on COS-7 [1], the Ratio is listed as 2.98.

`CN(CC(=O)OCc1cccc(Cl)c1)NC(=O)C[C@@H](N)CCN`: the Ratio turned out to be 3.58 in the series on COS-7 [3], 1.23 in series [4] and 4.9 with COS-7 [1]. Further, the Drug metabolism entry in [5] was “tde”; in series [7] it was “metabolite_detected”. Also, in [6], the remaining at 6 h is 94%.

`COc1ccc(COC(=O)CN(C)NC(=O)C[C@@H](N)CCN)cc1`: the Ratio in the series with COS-7 [1] is recorded as 3.25.

On to `CN(CC(=O)NCc1ccccc1)NC(=O)C[C@@H](N)CCN`, for which the Ratio in the series with COS-7 [1] is given as 0.8.

For `CN(CC(=O)OCc1ccccc1Cl)NC(=O)C[C@@H](N)CCN`, the Ratio in the series with COS-7 [1] came out at 3.34.

As to `CN(CC(=O)OCc1ccccc1Br)NC(=O)C[C@@H](N)CCN`, the Ratio in the series on COS-7 [1] is on record as 3.83.

Take `CN(CC(=O)OCc1ccc(Cl)cc1)NC(=O)C[C@@H](N)CCN`: in the series with COS-7 [1], the Ratio is listed as 4.21.
